Measured values gathered from unrelated publications.
Protocols differ between the studies behind these lines.
Target: Tyrosine-protein kinase BTK (BTK, Homo sapiens, UniProt Q06187)

| SMILES | test | conditions | remaining binding |
| --- | --- | --- | --- |
| N#Cc1ccc(Nc2ccc3[nH]c(=O)[nH]c3c2)c(Cl)c1 | cell-free assay, competition with immobilised ligand | 1 µM | 100% |
| C[C@@H]1CN(c2ccc3ncc(-c4ccc5[nH]nc(C6CC6)c5c4)n3n2)C[C@H](C)O1 | binding, competition with immobilised ligand | 50 nM | 67% |
| O=C(NCC1CCOCC1)c1n[nH]cc1NC(=O)c1c(F)cccc1F | binding, competition with immobilised ligand | 1 µM | 91% |
| F[C@@H]1CCN(c2nccc(-c3cnn4ncccc34)n2)C1 | binding | 1 µM | 100% |
| CC(=O)Nc1c(C(C)=O)c(=O)n(C)c2nc(-c3ccc(Cl)cc3Cl)c(-c3ccc(Cl)cc3)cc12 | cell-free assay, competition with immobilised ligand | 1 µM | 88% |
| CN(C)c1nccc(-c2cnc3ncccn23)n1 | binding | 1 µM | 68% |
| CO[C@@H](C)c1c(Nc2ccc([C@H](N(C)C(=O)C3CCS(=O)(=O)CC3)C(F)(F)F)cc2)cnc2cc(Cl)nn12 | cell-free assay, competition with immobilised ligand | 1 µM | 100% |
| O=C(NCCCN1CCOCC1)c1ccc(Nc2nccc(-c3cc4ccccc4s3)n2)cc1 | binding, competition with immobilised ligand | 1 µM | 77% |
| Nc1ncc2c(n1)-c1c([nH]c3ccc(C#CC4CC4)cc13)CCCC2 | binding, competition with immobilised ligand | 1 µM | 61% |
| CS(=O)(=O)N1CCCC(NC(=O)[C@H](CCC2CCCCC2)NC(=O)c2ccc(CNc3ncnc4c3nnn4-c3ccccc3)cc2)C1 (stereo partly drawn) | cell-free assay, competition with immobilised ligand | 0.1 µM | 100% |
| c1cncc(-c2cccc(Nc3nccc(NC4CCCCC4)n3)c2)c1 | binding, competition with immobilised ligand | 10 µM | 36% |
| Cc1cnc(Nc2ccc(C(=O)N3CCC(N4CCCC4)CC3)cc2)nc1-c1cc2ccccc2s1 | binding, competition with immobilised ligand | 1 µM | 54% |
| C[C@H]1CCN(c2nccc(-c3cnn4ncccc34)n2)C1 | binding | 1 µM | 95% |
| Cn1cc(Cl)c2c(Oc3c(F)cc(Nc4cc(Cl)nc(N)n4)cc3F)ccnc21 | cell-free assay, competition with immobilised ligand | 0.1 µM | 84% |
| COc1cnc(Nc2cccc(S(N)(=O)=O)c2)nc1N1CCN(c2ccccc2)C(=O)C1 | binding, competition with immobilised ligand | 1 µM | 81% |
| Nc1c(C(=O)NCc2ccc(C(=O)NCCCC3CCCCC3)cc2)cnn1-c1ccccc1 | cell-free assay, competition with immobilised ligand | 0.1 µM | 100% |
| O=C(c1ccc(Nc2nccc(-c3cc4ccccc4s3)n2)cc1)N1CCC(N2CCCC2)CC1 | binding, competition with immobilised ligand | 1 µM | 87% |
| CN(C)c1ncc(F)c(-c2cnn3ncccc23)n1 | binding | 1 µM | 75% |
| CNC(=O)[C@@H]1CC[C@@H](n2c(-c3ccc4cnccc4c3)nc3ccc(C(=O)NCc4cccc(C(N)=O)c4)cc32)C1 | binding, competition with immobilised ligand | 1 µM | 96% |
| COc1ncc2cc3ccccc3nc2c1C#N | cell-free assay, competition with immobilised ligand | 5 µM | 100% |
| COc1ccnn2ncc(-c3ccnc(N(C)C)n3)c12 | binding | 1 µM | 94% |
| Cc1ccc(-n2nc(C(C)(C)C)cc2NC(=O)Nc2ccc(-n3c(N)c(C(N)=O)c4nc5ccccc5nc43)cc2)cc1 | cell-free assay, competition with immobilised ligand | 1 µM | 0.95% |
| CC1CCCN1c1nccc(-c2cnn3ncccc23)n1 (stereo not drawn) | binding | 1 µM | 100% |
| CCS(=O)(=O)c1cc2cc(C[C@](O)(CC(C)(C)c3ccc(F)cc3C(N)=O)C(F)(F)F)[nH]c2cn1 | cell-free assay, competition with immobilised ligand | 1 µM | 100% |
